According to paper PMC6988732 (The Biochemical journal, 2013):
Substitutions are numbered along the chain they refer to. Where “and” joins values, the source holds several entries; their conditions need not be identical. Identical values can stand only once.

Tests used:
[1] = biological target: T1, PKCθC1B T243A (Mus musculus, UniProt Q02111, T243A); assay: [3H]PDBu binding assay
T1 sequence (Q02111 232-281 T243A): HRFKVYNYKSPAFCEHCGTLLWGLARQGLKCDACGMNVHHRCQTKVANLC
Summary of the method: (§1)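 GST-cleaved mouse PKCθ C1B (residues 232–281), E. coli-expressed, affinity/gel-filtration purified. PEG-precipitation [3H]PDBu binding; Kd from saturable plus linear non-specific fit. Ki: [3H]PDBu at 2–5-fold each construct's Kd, DOG or SAG 1–100000 nM, dried from chloroform with phospholipid, sonicated. PS dependence: total phospholipid 100 μg/ml, PS 0–100%, remainder PC, relative to 100% PS. Means ± S.E.M., three independent experiments.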

[2] = biological target: full-length PKCθ Q258G (Mus musculus, UniProt Q02111, Q258G); assay: Membrane translocation in HEK-293 cells; format: cell-based; settings: 250 nM DOG, 2 h
[3] = biological target: T2, PKCθC1B Y239A (Mus musculus, UniProt Q02111, Y239A); assay: [3H]PDBu binding assay
T2 sequence (Q02111 232-281 Y239A): T1 sequence (Q02111 232-281 T243A) with Y8A, A12T
Summary of the method: as §1

[4] = biological target: T3, PKCθC1B W253G (Mus musculus, UniProt Q02111, W253G); assay: [3H]PDBu binding assay
T3 sequence (Q02111 232-281 W253G): T1 sequence (Q02111 232-281 T243A) with A12T, W22G

[5] = biological target: full-length PKCθ T243A (Mus musculus, UniProt Q02111, T243A); assay: Membrane translocation in HEK-293 cells; format: cell-based; settings: 250 nM DOG, 2 h
[6] = biological target: full-length PKCθ Y239A (Mus musculus, UniProt Q02111, Y239A); assay: Membrane translocation in HEK-293 cells; format: cell-based; settings: 250 nM DOG, 2 h
[7] = biological target: T4, PKCθC1B wild-type (Mus musculus, UniProt Q02111); assay: [3H]PDBu binding assay; settings: PKCθ C1B WT
T4 sequence (Q02111 232-281): T1 sequence (Q02111 232-281 T243A) with A12T
Summary of the method: as §1

[8] = biological target: full-length PKCθ L255G (Mus musculus, UniProt Q02111, L255G); assay: Membrane translocation in HEK-293 cells; format: cell-based; settings: 250 nM DOG, 2 h
[9] = biological target: full-length PKCθ W253G (Mus musculus, UniProt Q02111, W253G); assay: Membrane translocation in HEK-293 cells; format: cell-based; settings: 250 nM DOG, 2 h
[10] = biological target: T5, PKCθC1B Q258G (Mus musculus, UniProt Q02111, Q258G); assay: [3H]PDBu binding assay
T5 sequence (Q02111 232-281 Q258G): T1 sequence (Q02111 232-281 T243A) with A12T, Q27G
Summary of the method: as §1

[11] = biological target: T6, PKCθC1B L255G (Mus musculus, UniProt Q02111, L255G); assay: [3H]PDBu binding assay
T6 sequence (Q02111 232-281 L255G): T1 sequence (Q02111 232-281 T243A) with A12T, L24G
Summary of the method: as §1

full-length PKCθ W253G, sequence (Q02111 whole entry W253G): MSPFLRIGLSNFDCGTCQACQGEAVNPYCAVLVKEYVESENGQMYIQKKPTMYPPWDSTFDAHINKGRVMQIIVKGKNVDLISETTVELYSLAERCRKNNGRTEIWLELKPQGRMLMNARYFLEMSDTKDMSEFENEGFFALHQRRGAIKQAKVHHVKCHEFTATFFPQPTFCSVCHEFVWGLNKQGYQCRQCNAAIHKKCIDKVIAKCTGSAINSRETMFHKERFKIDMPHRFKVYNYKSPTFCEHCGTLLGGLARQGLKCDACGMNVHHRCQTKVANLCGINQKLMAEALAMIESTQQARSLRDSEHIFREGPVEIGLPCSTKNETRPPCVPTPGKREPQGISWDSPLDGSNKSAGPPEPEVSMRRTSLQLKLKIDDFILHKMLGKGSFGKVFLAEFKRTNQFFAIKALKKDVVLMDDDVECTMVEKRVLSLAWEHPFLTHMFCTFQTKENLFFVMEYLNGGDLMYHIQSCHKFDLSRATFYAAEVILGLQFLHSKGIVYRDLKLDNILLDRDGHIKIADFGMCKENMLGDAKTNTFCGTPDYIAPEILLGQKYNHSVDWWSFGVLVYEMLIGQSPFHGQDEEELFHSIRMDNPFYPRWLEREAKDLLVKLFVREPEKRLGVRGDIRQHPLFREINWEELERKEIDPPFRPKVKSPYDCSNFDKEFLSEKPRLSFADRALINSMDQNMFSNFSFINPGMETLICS
full-length PKCθ T243A, sequence (Q02111 whole entry T243A): as the sequence (Q02111 whole entry W253G) above, with T243A, G253W counted along it
full-length PKCθ Q258G, sequence (Q02111 whole entry Q258G): as the sequence (Q02111 whole entry W253G) above, with G253W, Q258G counted along it
full-length PKCθ L255G, sequence (Q02111 whole entry L255G): as the sequence (Q02111 whole entry W253G) above, with G253W, L255G counted along it
full-length PKCθ Y239A, sequence (Q02111 whole entry Y239A): as the sequence (Q02111 whole entry W253G) above, with Y239A, G253W counted along it

Question: What does the source list for `CCCCCCCC(=O)OC[C@H](CO)OC(=O)CCCCCCC` [DOG, sn-1,2-dioctanoylglycerol]?
Answer: Ki/Kd ([1]; PKCθ C1B T243A, Ki of the diacylglycerol over Kd of PDBu): 34; Ki ([1]; PKCθ C1B T243A, competition of [3H]PDBu binding, mean ± S.E.M.): 21.5 ± 1.8 nM; reduction in binding affinity compared with the wild-type ([1]; T243A vs wild-type PKCθC1B (Kd for PDBu, Ki for DOG/SAG)): 1.34 fold; reduction in membrane translocation compared with the wild-type [2]: 15.9%; Ki/Kd ([3]; PKCθ C1B Y239A, Ki of the diacylglycerol over Kd of PDBu): 26; Ki ([3]; PKCθ C1B Y239A, competition of [3H]PDBu binding, mean ± S.E.M.): 86 ± 15 nM; reduction in binding affinity compared with the wild-type ([3]; Y239A vs wild-type PKCθC1B (Kd for PDBu, Ki for DOG/SAG)): 5.34 fold; Ki/Kd ([4]; PKCθ C1B W253G, Ki of the diacylglycerol over Kd of PDBu): 159; Ki ([4]; PKCθ C1B W253G, competition of [3H]PDBu binding, mean ± S.E.M.): 470 ± 69 nM; greater loss of affinity for DOG than for PDBu caused by W253G ([4]; W253G vs wild-type): 4 fold; reduction in binding affinity compared with the wild-type ([4]; W253G vs wild-type PKCθC1B (Kd for PDBu, Ki for DOG/SAG)): 29.2 fold and 29 fold; reduction in membrane translocation compared with the wild-type [5]: 8.98%; reduction in membrane translocation compared with the wild-type [6]: 12.0%; Ki/Kd ([7]; Ki of the diacylglycerol over Kd of PDBu): 41; Ki ([7]; competition of [3H]PDBu binding, mean ± S.E.M.): 16.1 ± 0.7 nM; reduction in membrane translocation compared with the wild-type [8]: 15.4%; reduction in membrane translocation compared with the wild-type [9]: 5.9%; Ki/Kd ([10]; PKCθ C1B Q258G, Ki of the diacylglycerol over Kd of PDBu): 3; Ki ([10]; PKCθ C1B Q258G, competition of [3H]PDBu binding, mean ± S.E.M.): 1840 ± 320 nM; reduction in binding affinity compared with the wild-type ([10]; Q258G vs wild-type PKCθC1B (Kd for PDBu, Ki for DOG/SAG)): 114 fold; reduction in binding affinity compared with the wild-type ([11]; L255G vs wild-type PKCθC1B (Kd for PDBu, Ki for DOG/SAG)): 4.72 fold; Ki/Kd ([11]; PKCθ C1B L255G, Ki of the diacylglycerol over Kd of PDBu): 17; Ki ([11]; PKCθ C1B L255G, competition of [3H]PDBu binding, mean ± S.E.M.): 76 ± 24 nM
